From ChEMBL document CHEMBL4613267, “Novel Potent Muscarinic Receptor Antagonists: Investigation on the Nature of Lipophilic Substituents in the 5- and/or 6-Positions of the 1,4-Dioxane Nucleus” (J Med Chem, 2020)
Calls of active or inactive are those of the source. No cut-off for these calls is given here.

What was measured:
[1] = target: T1, Muscarinic acetylcholine receptor (Mus musculus) (UniProt Q920H4+Q9ERZ4+P12657+P32211+Q9ERZ3); assay: Activity at muscarinic receptor in BALB/c mouse MSC assessed as reduction in cell viability at 10^-4M incubated for 24 hrs by Cell-titer 96 aqueous one solution reagent based assay
Procedure, shortened: (§1)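 Bone-marrow MSCs from mouse, cultured for 2 weeks, then seeded at 5,000 cells/well in DMEM with 10% heat-inactivated FCS. Exposed to compound at 10–4 to 10–10 M for 24 h, with vehicle (DMSO) and untreated controls. Viability read by MTS reagent (2 h, 5% CO2) as absorbance at 490 nm. Mean ± SEM of four independent experiments.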

[2] = target: T1, Muscarinic acetylcholine receptor (Mus musculus); conditions: BALB/c, 10^-10M
[3] = target: T1, Muscarinic acetylcholine receptor (Mus musculus); assay: Activity at muscarinic receptor in BALB/c mouse MSC assessed as increase in cell viability at 10^-10M incubated for 24 hrs by Cell-titer 96 aqueous one solution reagent based assay; procedure, shortened: as §1
[4] = target: T1, Muscarinic acetylcholine receptor (Mus musculus); assay: Antagonist activity at muscarinic receptor in BALB/c mouse MSC assessed as inhibition of carbachol-induced increase in cell viability at 10^-4 to 10^-10M incubated for 24 hrs by Cell-titer 96 aqueous one solution reagent based assay
Procedure, shortened: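 Mouse bone-marrow MSCs kept as adherent cultures, with medium changes, for 2 weeks, then plated at 5,000 cells/well in DMEM with 10% HIFCS. Antagonist (10–4 to 10–10 M) given for 1 h, medium replaced, then carbachol 10–10 M for 24 h. Viability read by MTS, 2 h incubation, absorbance 490 nm. Controls were vehicle (DMSO) and untreated cells. Four independent experiments, mean ± SEM.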

[5] = target: T2, Muscarinic acetylcholine receptor M4 (Homo sapiens, UniProt P08173); assay: Displacement of [3H]NMS from human recombinant muscarinic receptor M4 expressed in CHO-K1 cell membranes incubated for 2 hrs by scintillation counting method
T2 sequence (P08173 whole entry): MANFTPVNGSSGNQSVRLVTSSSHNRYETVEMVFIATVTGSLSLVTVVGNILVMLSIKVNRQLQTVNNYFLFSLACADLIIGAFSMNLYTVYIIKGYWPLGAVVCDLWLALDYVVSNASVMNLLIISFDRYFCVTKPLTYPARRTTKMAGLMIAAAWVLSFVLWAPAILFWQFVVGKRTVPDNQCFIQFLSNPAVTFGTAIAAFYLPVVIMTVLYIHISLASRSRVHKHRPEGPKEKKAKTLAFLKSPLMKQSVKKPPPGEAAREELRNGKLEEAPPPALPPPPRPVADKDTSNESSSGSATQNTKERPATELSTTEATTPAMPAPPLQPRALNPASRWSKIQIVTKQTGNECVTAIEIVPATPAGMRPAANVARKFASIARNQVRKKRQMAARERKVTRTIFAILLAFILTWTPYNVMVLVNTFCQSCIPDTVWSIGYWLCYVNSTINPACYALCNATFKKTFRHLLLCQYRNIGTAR
Procedure, shortened: (§2)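 CHO-K1 membranes stably expressing hM4 or hM5, at about 25–70 μg/mL protein, in 25 mM sodium phosphate with 5 mM MgCl2, pH 7.4. Competition with 0.2 nM [3H]NMS for 2 h at r.t.; nonspecific binding defined with 10 μM atropine. Filtration, then scintillation counting. IC50 from four-parameter logistic fit, converted to Ki. Mean ± S.E.M. of ≥3 experiments, each in duplicate.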

[6] = target: T3, Muscarinic acetylcholine receptor M5 (Homo sapiens, UniProt P08912); assay: Displacement of [3H]NMS from human recombinant muscarinic receptor M5 expressed in CHO-K1 cell membranes incubated for 2 hrs by scintillation counting method; procedure, shortened: as §2
T3 sequence (P08912 whole entry): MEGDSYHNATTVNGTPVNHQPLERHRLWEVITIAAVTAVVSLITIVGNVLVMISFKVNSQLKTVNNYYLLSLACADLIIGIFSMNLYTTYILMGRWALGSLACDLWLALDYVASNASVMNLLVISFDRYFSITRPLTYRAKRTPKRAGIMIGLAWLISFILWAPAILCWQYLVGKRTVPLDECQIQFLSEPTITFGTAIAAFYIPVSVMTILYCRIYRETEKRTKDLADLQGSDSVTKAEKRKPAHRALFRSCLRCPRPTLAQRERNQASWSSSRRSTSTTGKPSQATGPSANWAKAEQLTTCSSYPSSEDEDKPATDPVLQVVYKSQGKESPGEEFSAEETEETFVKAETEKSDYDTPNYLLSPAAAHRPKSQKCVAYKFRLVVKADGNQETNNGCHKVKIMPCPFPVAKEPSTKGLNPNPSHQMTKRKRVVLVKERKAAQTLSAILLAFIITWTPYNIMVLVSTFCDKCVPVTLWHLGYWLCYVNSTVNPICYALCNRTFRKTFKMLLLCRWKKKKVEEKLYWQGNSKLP

[7] = target: Muscarinic acetylcholine receptor M3 (Homo sapiens, UniProt P20309); assay: Displacement of [3H]NMS from human recombinant muscarinic receptor M3 expressed in CHO-K1 cell membranes incubated for 2 hrs by scintillation counting method
Sequence of Muscarinic acetylcholine receptor M3 (P20309 whole entry): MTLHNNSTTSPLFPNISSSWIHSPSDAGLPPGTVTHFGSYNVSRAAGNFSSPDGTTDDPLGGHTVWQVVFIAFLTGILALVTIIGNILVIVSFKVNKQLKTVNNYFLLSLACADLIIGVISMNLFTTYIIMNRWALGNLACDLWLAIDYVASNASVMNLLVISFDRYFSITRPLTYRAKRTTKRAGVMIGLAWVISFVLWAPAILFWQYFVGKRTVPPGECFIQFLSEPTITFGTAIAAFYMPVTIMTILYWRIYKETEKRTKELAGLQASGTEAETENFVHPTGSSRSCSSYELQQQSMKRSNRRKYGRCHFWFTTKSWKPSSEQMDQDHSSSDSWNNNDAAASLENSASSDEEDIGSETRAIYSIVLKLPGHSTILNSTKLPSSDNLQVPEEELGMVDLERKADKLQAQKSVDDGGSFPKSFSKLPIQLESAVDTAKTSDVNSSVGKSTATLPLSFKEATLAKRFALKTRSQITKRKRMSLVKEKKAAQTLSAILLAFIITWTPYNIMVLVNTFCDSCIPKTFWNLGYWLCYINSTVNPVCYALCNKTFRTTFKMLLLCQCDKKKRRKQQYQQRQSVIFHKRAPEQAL
Procedure, shortened: (§3)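 Membranes from CHO-K1 cells stably expressing each human subtype, homogenised in 25 mM sodium phosphate, 5 mM MgCl2, pH 7.4. About 25–70 μg/mL protein incubated with 0.2 nM [3H]NMS and test compound for 2 h at r.t. Nonspecific binding defined with 10 μM atropine. Filtration, then counting. Four-parameter logistic fit gave IC50, converted to Ki. Mean ± S.E.M. of ≥3 experiments in duplicate.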

[8] = target: T4, Muscarinic acetylcholine receptor M2 (Homo sapiens, UniProt P08172); assay: Displacement of [3H]NMS from human recombinant muscarinic receptor M2 expressed in CHO-K1 cell membranes incubated for 2 hrs by scintillation counting method; procedure, shortened: as §3
T4 sequence (P08172 whole entry): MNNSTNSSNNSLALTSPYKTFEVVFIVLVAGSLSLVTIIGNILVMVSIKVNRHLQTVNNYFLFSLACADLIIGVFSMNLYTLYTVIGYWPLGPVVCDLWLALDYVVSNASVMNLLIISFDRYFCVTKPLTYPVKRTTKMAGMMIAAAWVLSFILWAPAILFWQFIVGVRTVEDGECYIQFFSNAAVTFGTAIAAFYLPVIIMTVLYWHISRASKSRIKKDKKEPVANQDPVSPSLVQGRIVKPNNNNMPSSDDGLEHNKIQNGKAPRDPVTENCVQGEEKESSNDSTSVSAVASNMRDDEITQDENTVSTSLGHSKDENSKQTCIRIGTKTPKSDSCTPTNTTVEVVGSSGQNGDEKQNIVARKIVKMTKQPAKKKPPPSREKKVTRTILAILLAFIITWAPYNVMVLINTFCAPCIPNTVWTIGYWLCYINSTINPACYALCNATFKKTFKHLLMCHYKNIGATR

[9] = target: T5, Muscarinic acetylcholine receptor M1 (Homo sapiens, UniProt P11229); assay: Displacement of [3H]NMS from human recombinant muscarinic receptor M1 expressed in CHO-K1 cell membranes incubated for 2 hrs by scintillation counting method; procedure, shortened: as §3
T5 sequence (P11229 whole entry): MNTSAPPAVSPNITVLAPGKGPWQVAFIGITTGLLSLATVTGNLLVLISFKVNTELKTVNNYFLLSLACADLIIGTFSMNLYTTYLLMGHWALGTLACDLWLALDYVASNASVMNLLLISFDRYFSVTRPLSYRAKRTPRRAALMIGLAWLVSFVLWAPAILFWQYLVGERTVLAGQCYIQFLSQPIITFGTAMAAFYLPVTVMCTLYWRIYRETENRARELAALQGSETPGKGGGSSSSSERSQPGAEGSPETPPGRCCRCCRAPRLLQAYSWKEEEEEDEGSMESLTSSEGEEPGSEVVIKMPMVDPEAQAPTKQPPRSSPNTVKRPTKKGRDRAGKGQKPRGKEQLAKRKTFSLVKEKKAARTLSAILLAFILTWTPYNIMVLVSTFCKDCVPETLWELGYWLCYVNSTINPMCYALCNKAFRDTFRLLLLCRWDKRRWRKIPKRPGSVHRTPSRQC

SMILES	Activity [1]	inhibition [2]	Activity [3]	inhibition [4]	Ki [5]	Ki [6]	Ki [7]	Ki [8]	Ki [9]
CN1[C@@H]2CC[C@H]1C[C@@H](OC(=O)C(CO)c1ccccc1)C2 (stereo partly specified)	Active	Active	Active	–	–	–	–	–	–
C[N+](C)(C)C[C@@H]1COC[C@](c2ccccc2)(C2CCCCC2)O1 (relative stereo)	Active	–	Active	Active	–	–	–	–	–
O=C(O[C@H]1C[C@H]2CC[C@@H](C1)[N+]21CCCC1)C(O)(c1ccccc1)c1ccccc1 [TROSPIUM CHLORIDE]	–	–	–	–	1.45 nM	6.03 nM	1.02 nM	1.15 nM	3.47 nM
